Assay outcomes: PubChem, several laboratories
GalR3 antagonist: antagonists of human GalR3; AID 651719; inhibition, % at 3 µM; O60755; 0.44% of 360,000 active; HEK293 GalR3-CNG cAMP membrane potential fluorescence; galR3 body fused to GalR1 C-terminus;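 active = inhibition above the screen-wide average plus 3 SD, cut at about 13% in these data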;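 note: forskolin and galanin both at EC90 stimulate the cells; cAMP rise reported by CNG channel membrane potential dye signal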
NR2F2 inh: blocks human COUP-TFII nuclear receptor | P24468 | HEK293T NGFI-A luciferase reporter, luminescence | inhibition, % at 8.6 µM | 0.7% of 370,000 active | AID 686940;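 active = inhibition above a per-plate cutoff, mean inhibition of test wells between control levels plus 3 SD, cut at about 38% in these data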;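 note: cells cotransfected with COUP-TFII expression vector driving the NGFI-A reporter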
CHT allo act: allosteric activators of human choline transporter CHT; CHT-expressing cells, membrane potential dye, choline EC20; hits give high values; LV-AA mutant CHT in HEK293 cells; 0.49% of 310,000 active; Q9GZV3; B-score at 10 µM; AID 488977;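 active = initial fluorescence not abnormally high and integrated response B-score, plate-corrected, over 3 SD above library mean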
NR2E3 ag-1: human photoreceptor-specific nuclear receptor agonism; Q9Y5X4; CHO-S Gal4-NCOR/VP16-NR2E3 two-hybrid, luciferase; inhibition of corepressor binding, % at 3.98 µM; 0.35% of 360,000 active; AID 602229;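 active = inhibition above the mean of all tested compounds plus 3 SD, cut at about 70% in these data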;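 note: higher means lower luciferase signal from less NR2E3 corepressor binding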
Target sequence (Q9Y5X4 whole entry, looked up, the tested form may be a part): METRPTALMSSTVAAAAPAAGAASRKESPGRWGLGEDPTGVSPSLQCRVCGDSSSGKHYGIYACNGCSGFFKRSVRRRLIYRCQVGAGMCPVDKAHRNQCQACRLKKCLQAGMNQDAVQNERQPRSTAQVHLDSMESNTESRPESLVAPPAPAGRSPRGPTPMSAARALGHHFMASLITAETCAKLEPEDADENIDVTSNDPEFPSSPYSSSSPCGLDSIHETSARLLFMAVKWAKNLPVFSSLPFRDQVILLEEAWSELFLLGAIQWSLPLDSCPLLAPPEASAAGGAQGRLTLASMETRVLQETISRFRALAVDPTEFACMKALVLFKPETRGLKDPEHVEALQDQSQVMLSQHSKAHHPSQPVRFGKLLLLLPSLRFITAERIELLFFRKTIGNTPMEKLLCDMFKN
CHT inh: human CHT choline transport inhibition. Q9GZV3. CHT-expressing cells, membrane potential dye, choline response; hits give low values. B-score at 10 µM. 0.86% of 310,000 active;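 active = B-score over 3 SD under the library average, and starting fluorescence ratio not unusually high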;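 note: choline stimulus applied at its EC90 after an EC20 pre-addition; B-score computed on integrated fluorescence ratio after choline addition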
NR2E3 ag-2: agonists of human nuclear receptor NR2E3; 0.12% of 320,000 active; Q9Y5X4; inhibition of corepressor binding, % at 4.78 µM; GST-NR2E3/biotin-RetCOR TR-FRET, 1536-well;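 active = percent inhibition above the cutoff of mean plus 3 SD of all tested compounds, set per screening campaign, cut at about 20% in these data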
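Test system: GST-NR2E3 and biotin-RetCOR proteins | Quantity: 1.35 nM GST-tagged NR2E3 final | Medium: Tris pH 7.5 | Also added: 7 nM biotin-RetCOR | Dosing: Compound at 4.8 µM, single dose | Timing: 5 h at 4 °C | Detection: Time-resolved FRET | Read-out basis: Percent inhibition | Benchmarks: Biotin wells as high control, 0.6% DMSO wells as low control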
CHT inh conf: human CHT inhibition, confirmatory screen; shares compounds with CHT inh; CHT-expressing cells, choline membrane potential dye; LV-to-AA substituted CHT, HEK293 cells; CHT activity remaining % of control (hits give low values), % at 10 µM; 70% of 2,400 active; AID 493221;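 active = choline transporter activity left, mean of duplicates at 10 µM, below buffer-only control mean minus 3 SD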;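 note: depolarization triggered by choline at its EC90 following an EC20 pre-addition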
HEK293 CHT ctr: CHT inhibitor counter-screen hit in parental HEK293 cells; shares compounds with CHT inh; membrane potential dye, choline response; active = decrease or increase beyond buffer ±3SD; membrane potential ratio readout (active if shifted either direction beyond buffer ±3SD; no single direction) at 10 µM; 4% of 2,400 active;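 note: parental cells lack the transporter so any hit is non-specific; ratio is peak minus trough fluorescence over baseline after EC90 choline challenge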
Each line names hits and unclear results; the compound was inactive in the other large screens (follow-up assays come after a bar, where shown). Compounds with a hit are over-represented: about 2.3% of the library has one in this group of screens.

Cn1c(CCNC(=O)c2cccs2)n[nH]c1=S	CHT inh -6.8 | CHT inh conf inactive | HEK293 CHT ctr inactive
CNc1oc(Cc2cccc3ccccc23)nc1C#N	CHT inh -6.9 | CHT inh conf 56% | HEK293 CHT ctr inactive
CCOC(=O)C1CCN(C(=O)C2CCN(S(=O)(=O)c3ccc4c(c3)CC(C)N4C(C)=O)CC2)CC1 (stereo not given)	none
COC(=O)c1ccc(S(=O)(=O)N2CCC(NC(=O)COc3ccc(F)cc3)CC2)cc1	none (no result: GalR3 antagonist, CHT allo act, NR2E3 ag-1, CHT inh, NR2E3 ag-2)
Cc1ccccc1NC(=S)NNC(=O)c1ccncc1	CHT inh -6.1 | CHT inh conf 61% | HEK293 CHT ctr inactive
CN1C(=O)c2cc(NC(=O)c3ccc(F)cc3)ccc2OC[C@H]2O[C@H](CC(=O)NC3CCC3)CC[C@H]21	none (no result: GalR3 antagonist, CHT allo act, NR2E3 ag-1, CHT inh, NR2E3 ag-2)
Cc1ccccc1C(=O)O/N=C/c1c(N2CCOCC2)n(C)c2ccccc12	CHT inh -16 | CHT inh conf 37% | HEK293 CHT ctr inactive
CC(C)CC(=O)Nc1nc(=S)ss1	CHT inh -6.8 | CHT inh conf 40% | HEK293 CHT ctr inactive
Cc1sc2ncnc(N(C)Cc3ccco3)c2c1C	CHT inh -5.1 | CHT inh conf inactive | HEK293 CHT ctr inactive
COc1cc(NC(=O)c2csc(-c3ccncc3)n2)cc(C(=O)Nc2cccc(C(F)(F)F)c2)c1	CHT inh -8.6 | CHT inh conf 26% | HEK293 CHT ctr inactive
CS(=O)(=O)OC12CCCN(C1)/C(=C/c1ccc(Cl)cc1)C2 (stereo not given)	none (no result: GalR3 antagonist, CHT allo act, NR2E3 ag-1, CHT inh, NR2E3 ag-2)
Cc1nn(CCC(=O)NNC(=O)Nc2ccc(F)cc2)c(C)c1[N+](=O)[O-]	none (no result: GalR3 antagonist, CHT allo act, NR2E3 ag-1, CHT inh, NR2E3 ag-2)
Cc1ccc2c(c1)S/C(=C\c1cccc[n+]1C)N2CCO	none
FC(F)(F)c1ccccc1Cn1ccc2ccc(-c3ccc4ccn(Cc5ccccc5C(F)(F)F)c4c3)cc21	none (no result: GalR3 antagonist, CHT allo act, NR2E3 ag-1, CHT inh, NR2E3 ag-2)
Cc1nnc(SCc2ccc(F)cc2)n1NC/C=C/c1ccccc1	CHT inh -7.1 | CHT inh conf inactive | HEK293 CHT ctr inactive
O=C(NNc1nc(-c2ccccc2)cs1)c1ccc(F)cc1	CHT inh -5.2 | CHT inh conf 71% | HEK293 CHT ctr inactive
CC(C)CNC(=O)OCc1cn(Cc2ccccc2Cl)nn1	none (no result: GalR3 antagonist, CHT allo act, NR2E3 ag-1, CHT inh, NR2E3 ag-2)
COC(=O)[C@H](C)N(Cc1cn(Cc2ccccc2)nn1)S(=O)(=O)c1ccccc1Br	none (no result: GalR3 antagonist, CHT allo act, NR2E3 ag-1, CHT inh, NR2E3 ag-2)
COc1ccc(S[C@]2(C(=O)NC(C)C)CC(=O)N[C@@H]2c2ccc(OC)cc2)cc1	none (no result: GalR3 antagonist, CHT allo act, NR2E3 ag-1, CHT inh, NR2E3 ag-2)
COc1ccc(S[C@]2(C(=O)N3CCN(c4ncccn4)CC3)CC(=O)N(c3ccccc3)[C@@H]2c2ccc(OC)cc2)cc1	none (no result: GalR3 antagonist, CHT allo act, NR2E3 ag-1, CHT inh, NR2E3 ag-2)
Cc1ccc(S(=O)(=O)c2cn(C)c3cc(N4CCOCC4)c(F)cc3c2=O)cc1	none
COc1ccc(C(=O)NC(=S)NNC(=O)c2cccc(C)c2)cc1	CHT inh -7.8 (no result: NR2E3 ag-1) | CHT inh conf inactive | HEK293 CHT ctr inactive
Clc1cccc(Cl)c1CNC1CCCC1	CHT inh -5.5 | CHT inh conf 11% | HEK293 CHT ctr -10
C=CCN1C(c2ccc(Br)cc2)=CS/C1=C(\C#N)c1nnc(N2CCOCC2)n1-c1ccccc1	none (no result: CHT allo act, CHT inh, NR2E3 ag-2)
CN1C/C(=C/c2ccccc2)N2C(=O)C[C@@H](c3ccccc3)N=C12	none (no result: GalR3 antagonist, CHT allo act, NR2E3 ag-1, CHT inh, NR2E3 ag-2)
O=C(OCC(=O)N1CCCc2ccccc21)c1cnc(Cl)c(Cl)c1	CHT inh -5.7 | CHT inh conf inactive | HEK293 CHT ctr inactive
